# Measurements from different studies.
# Protocols differ between the studies behind these lines.
# Target: Serine/threonine-protein kinase tousled-like 2 (TLK2, Homo sapiens, UniProt Q86UE8)
Compound,observed,mode,method,tested at,measurement,value
Cc1ccc(C(=O)Nc2ccc(CN3CCN(C)CC3)c(C(F)(F)F)c2)cc1C#Cc1cnc2cccnn12,enzyme activity,inhibitor,,23.5 nM,remaining activity,100%
c1ccc(CNc2nc(N3CCOc4ccccc43)nc3c2CCCC3)cc1,target engagement in cells,inhibitor,chemoproteomics,20 mM,inhibition,-6.8%
Cc1ccc(NC(=O)c2ccc(C)c(C(F)(F)F)c2)cc1C#Cc1nn(C2CCC(O)CC2)c2ncnc(N)c12 (centres unmarked),cell-free assay,,,10 µM,remaining signal,93%
CCC(=O)N[C@@H]1CC[C@H](C(=O)N(C)c2ccc(-c3nc4ccccc4o3)cc2)C1,cell-free assay,,competition with immobilised ligand,1 µM,remaining binding,100%
CC(C)(C)c1nc2c(s1)c1nc(N)ncc1c1ccc(NS(=O)(=O)c3c(F)cccc3F)c(F)c12,enzyme activity,inhibitor,radiometric,1 µM,remaining activity,109%
CNC(=O)c1cc(Oc2ccc(NC(=O)Nc3ccc(Cl)c(C(F)(F)F)c3)cc2)ccn1,enzyme activity,inhibitor,,0.3 µM,inhibition,-9%
CCCS(=O)(=O)Nc1ccc(F)c(C(=O)c2c[nH]c3ncc(-c4ccc(Cl)cc4)cc23)c1F,enzyme activity,inhibitor,,1 µM,inhibition,< 10%
Cc1sc(C(=O)NC2COC2)cc1-n1cc(NC(=O)Nc2c(F)cccc2Cl)cn1,enzyme activity,inhibitor,,10 µM,remaining activity,97.2%
O=C(NC[C@@H]1[C@H]2CN(C(=O)OCc3cc(C(F)(F)F)cc(C(F)(F)F)c3)C[C@@H]12)c1ccc2[nH]nnc2c1,cell-free assay,,competition with immobilised ligand,1 µM,remaining binding,90%
Oc1cccc(-c2nc(N3CCOCC3)c3oc4ncccc4c3n2)c1,cell-free assay,,,0.5 µM,remaining signal,102%
CCCCN(CCCC)C(=O)CN1C[C@@H](c2cc(OC)c3c(c2)OCO3)[C@H](C(=O)O)[C@H]1CC(C)(C)CCC,cell-free assay,,competition with immobilised ligand,1 µM,remaining binding,100%
Nc1ncnc2occ(-c3ccc(NC(=O)Nc4cc(C(F)(F)F)ccc4F)cc3)c12,cell-free assay,inhibitor,,20 µM,remaining signal,89%
CC(C)(O)[C@H]1CC[C@H](Nc2ccc3ncc(-c4cccc(C(F)(F)F)c4)n3n2)CC1,enzyme activity,inhibitor,,1 µM,remaining activity,103%
O=C1Nc2ccc(Cl)cc2C1=Cc1cc(Cl)c(O)c(Cl)c1,cell-free assay,,,0.5 µM,remaining signal,105%
CN(C)c1ncnc(-c2ccc3nc(Nc4cc(CN5CCN(C(=O)CC(F)(F)F)CC5)ccn4)[nH]c3c2)c1Cl,cell-free assay,,competition with immobilised ligand,1 µM,remaining binding,100%
CN1CC(Oc2cnc(C#N)cc2-c2ccn3nc(NC(=O)C4CC4)cc3c2)C1,enzyme activity,inhibitor,,1 µM,inhibition,1%
COc1cc(Nc2c(C#N)cnc3cc(OCCCN4CCN(C)CC4)c(OC)cc23)c(Cl)cc1Cl,cell-free assay,,,0.5 µM,remaining signal,92.2%
COc1ccc2cc(OCC3(C(=O)O)CN(C(=O)c4ccc(F)cc4)C3)ccc2c1,cell-free assay,,competition with immobilised ligand,1 µM,remaining binding,100%
Cc1ccc(Nc2nccc(N(C)c3ccc4c(C)n(C)nc4c3)n2)cc1S(N)(=O)=O,cell-free assay,inhibitor,,0.5 µM,remaining signal,85.6%
O=C(Nc1cnc(Oc2ccc(F)cc2)nc1)N1CCc2ncccc2[C@@H]1c1ccc(F)cc1,cell-free assay,,competition with immobilised ligand,1 µM,remaining binding,89%
